{"data": "Measurements collected from several papers", "organism": "Lodderomyces parapsilosis", "read-out": "microbial growth"}
{"SMILES": "CCCCCCCCCCCCCN1CCNCC1", "technique": "broth dilution", "strain": "ATCC22019", "time": "48 h", "measurement": "MIC", "result": "1.95 µg/mL"}
{"SMILES": "C[C@@H]1[C@H](O)[C@@H](C)/C=C/C=C/C=C/C=C/C=C/C=C/C=C/[C@H](O[C@@H]2O[C@H](C)[C@@H](O)[C@H](N)[C@@H]2O)C[C@@H]2O[C@](O)(C[C@@H](O)C[C@@H](O)[C@H](O)CC[C@@H](O)C[C@@H](O)CC(=O)O[C@H]1C)C[C@H](O)[C@H]2C(=O)O", "measurement": "MIC90", "result": "0.125 µg/mL"}
{"SMILES": "O=C1/C(=C/c2cc(O)c(O)c(O)c2)Oc2cccc(O)c21", "technique": "broth dilution", "measurement": "MIC", "result": "16 µg/mL"}
{"SMILES": "OC(Cn1cncn1)(Cn1cncn1)c1ccc(F)cc1F", "technique": "broth dilution", "time": "24 h", "measurement": "MIC90", "result": "0.5 µg/mL"}
{"SMILES": "C[C@@H]1[C@H](O)[C@@H](C)/C=C/C=C/C=C/C=C/C=C/C=C/C=C/[C@H](O[C@@H]2O[C@H](C)[C@@H](O)[C@H](N)[C@@H]2O)C[C@@H]2O[C@](O)(C[C@@H](O)C[C@@H](O)[C@H](O)CC[C@@H](O)C[C@@H](O)CC(=O)O[C@H]1C)C[C@H](O)[C@H]2C(=O)O", "technique": "broth dilution", "measurement": "MIC", "result": "0.25 µg/mL"}
{"SMILES": "CCCCCCCCCCCCCCN1CCN(CC(O)(Cn2cncn2)c2ccc(F)cc2F)CC1 (stereo not shown)", "technique": "broth dilution", "strain": "ATCC22019", "time": "48 h", "measurement": "MIC", "result": "> 31.3 µg/mL"}
{"SMILES": "C[C@@H](c1ncncc1F)[C@](O)(Cn1cncn1)c1ccc(F)cc1F", "measurement": "MIC90", "result": "0.016 µg/mL"}
{"SMILES": "CCCCCCCCCCN1CCN(CC(O)(Cn2cncn2)c2ccc(F)cc2F)CC1 (stereo not shown)", "technique": "broth dilution", "strain": "ATCC22019", "time": "48 h", "measurement": "MIC", "result": "0.015 µg/mL"}
{"SMILES": "CC(=O)c1ccc(-c2ccc3oc(C(=O)c4cc(O)c(O)c(O)c4)cc3c2)cc1", "technique": "broth dilution", "measurement": "MIC", "result": "2 to 4 µg/mL"}
{"SMILES": "CC(=O)N1CCN(c2ccc(OCC3COC(Cn4ccnc4)(c4ccc(Cl)cc4Cl)O3)cc2)CC1 (stereo not shown)", "measurement": "MIC90", "result": "0.125 µg/mL"}
